CHO parental Ca – counter-screen for OX1R antagonists: effect in parental CHO cells; parental CHO-K1, ATP-induced calcium, Fluo-8 fluorescence; inhibition, % at 5.6 µM; hit rate 0.63% among 330,000; AID 463079;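 active = inhibition above that plate's mean sample inhibition plus 3 SD, cut at about 26% in these data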;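 also: 0% = ATP-challenged DMSO wells and 100% = DMSO wells without ATP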
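Test system: parental CHO cells; detection: calcium-sensitive Fluo-8 fluorescence; evaluation: percent inhibition of calcium signal; also added: ATP as calcium-mobilizing challenge; repeats: one well per compound; control set: ATP-challenged DMSO wells low, unchallenged DMSO wells high; compound: single nominal dose of 5.6 µM per compound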
OXTR potentiator – human OXTR potentiation | CHO-OTR cells, Fluo-8 calcium fluorescence, potentiator mode; 0% = oxytocin EC15, 100% = EC100 | activation, % at 3 µM | hit rate 0.061% among 320,000;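 active = activation above that plate's cutoff, the mean activation of tested compounds plus 3 SD, cut at about 6.6% in these data, passing the limit was not always enough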;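 also: 100% uses oxytocin at 75 nM as the full agonist control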
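Assay system: CHO-OTR cells, human receptor / Also added: oxytocin at about EC15, sub-maximal agonist stimulus / Dosing: single dose, 3.0 µM nominal final compound concentration / Incubation: 6 min pre-incubation, 100 s read / Technique: Fluo-8 calcium dye fluorescence / Read-out: % activation vs EC15 and EC100 oxytocin / Benchmarks: EC15 oxytocin low, 75 nM oxytocin high / Replicates: singlicate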
OX1R antag-1 – antagonists of human orexin 1 receptor (OX1R) | O43613 | OX1R-expressing cells, FRET antagonist read-out | inhibition, % at 6.6 µM | hit rate 1.8% among 330,000; in the data active = inhibition mostly above about 38%, no sharp cut-off; inactive = mostly below about 40%;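 also: 0% = agonist challenge alone and 100% = reference antagonist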
Target sequence (O43613 whole entry, looked up): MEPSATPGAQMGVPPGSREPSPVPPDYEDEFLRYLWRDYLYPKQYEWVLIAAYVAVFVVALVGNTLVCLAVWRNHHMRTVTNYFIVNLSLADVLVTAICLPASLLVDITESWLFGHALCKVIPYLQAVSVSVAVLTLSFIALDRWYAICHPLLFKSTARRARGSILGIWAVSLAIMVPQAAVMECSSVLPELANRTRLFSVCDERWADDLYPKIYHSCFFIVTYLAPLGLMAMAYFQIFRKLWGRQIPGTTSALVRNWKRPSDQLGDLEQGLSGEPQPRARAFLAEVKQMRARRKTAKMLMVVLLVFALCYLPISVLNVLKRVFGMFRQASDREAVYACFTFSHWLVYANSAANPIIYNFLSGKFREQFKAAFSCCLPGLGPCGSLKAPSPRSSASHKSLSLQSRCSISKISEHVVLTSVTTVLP
OX1R antag-2 – human HCRTR1 antagonism; O43613; CHO/OX1R cells, Fluo-8 calcium fluorescence, orexin A; inhibition, % at 5 µM; hit rate 0.43% among 330,000;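 active = inhibition above its plate's threshold, mean inhibition of all tested compounds on the plate plus 3 SD, cut at about 37% in these data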;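 also: 0% = orexin A challenge wells and 100% = SB-334867-A antagonist wells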
V1aR counter – V1a receptor agonism, counter-screen for OXTR agonists. P37288. CHO-V1R cells, Fluo-8 calcium fluorescence, agonist mode; 0% DMSO, 100% 3 nM vasopressin. activation, % at 3 µM. hit rate 0.25% among 320,000. AID 2797;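 active = activation above the mean activation of all tested compounds plus 3 SD, per screening run, cut at about 20% in these data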;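 also: signal is peak over basal fluorescence ratio across a 100 second FLIPR read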
OXTR ag – agonists of human oxytocin receptor. activation, % at 3 µM. hit rate 0.32% among 320,000. P30559. CHO-OTR cells, Fluo-8 calcium fluorescence; normalized: DMSO 0%, oxytocin 100%;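 active = activation above the mean of all tested compounds plus 3 SD, cutoff set per screening run, cut at about 20% in these data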;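 also: peak over basal fluorescence ratio from a 100 s FLIPR kinetic read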
* marks the source's active call; other numbers are inactive results; . = no result shown. This is a sample that favours compounds with a hit; in the whole collection about 2.6% have one here.

SMILES | CHO parental Ca | OXTR potentiator | OX1R antag-1 | OX1R antag-2 | V1aR counter | OXTR ag
COc1cccc(C(=O)Nc2ccccc2)c1 | -3 | -4 | 25 | -13 | 0 | -2
COc1ccc(NC(=O)C(c2ccccc2)N2CCN(c3ccccn3)CC2)cc1Cl (centres undefined) | -10 | 0 | 17 | -14 | 0 | -2
COc1ccccc1NC(=O)c1cnc(Nc2ccccc2OC)c2ccccc12 | -33 | -7 | 74* | -11 | 0 | -2
O=C(C[C@@H]1C/C=C\CC[C@@H](Cc2ccc(F)cc2)C(=O)OC[C@@H]2CCCN2C1=O)N[C@H](CO)Cc1ccccc1 | -4 | -7 | 8 | 10 | 2 | 2
COc1cc(/C=N/NC(=O)Cc2ccccc2)ccc1Oc1ccc([N+](=O)[O-])cc1[N+](=O)[O-] | 29* | -8 | 14 | -9 | 0 | -1
COc1ccc(NC(=S)NC(NC(=O)c2cccc(C)c2)C(Cl)(Cl)Cl)c([N+](=O)[O-])c1 (centres undefined) | -9 | -21 | 61 | -13 | 4 | 3
COCCCNC(=O)N1c2ccccc2Sc2ccccc21 | -10 | -11 | -1 | -10 | 1 | -2
N#C/C(=N\Nc1ccc(Cl)cc1)C(N)=S | 18 | -18 | 49* | 21 | 13 | 17
CCOC(=O)c1c(C)[nH]c(C)c1C(=O)COC(=O)/C=C/c1ccccc1[N+](=O)[O-] | -18 | -9 | 35* | 27 | 2 | 3
COc1cc(NC(=O)CSc2nc(C3CC3)nc3ccccc23)cc(OC)c1 | -20 | -3 | 47* | -21 | 0 | 0
O=S(=O)(NCc1csc(-c2cccnc2)n1)c1ccc(Cl)s1 | -13 | -5 | 41* | 5 | 2 | 3
CC(C)(CO)[C@@H](O)C(=O)NCCC(=O)O | 3 | -3 | 8 | -8 | 0 | 0
CC(=O)c1ccc(S(=O)(=O)N2CCN(C(=O)c3ccc(-n4nc(C)c(Cl)c4C)cc3)CC2)cc1 | 3 | -12 | 9 | 27 | 15 | 7
CC(C)OC(=O)NCCOC(=O)Nc1cccc(Cl)c1 | 37* | -23 | 59 | 48* | 13 | 17
COc1ccc2ncc(S(=O)(=O)c3ccccc3)c(N3CCN(c4ccccc4)CC3)c2c1 | -29 | -7 | 41 | -4 | -1 | -2
COc1ccc(CCC(=O)Nc2ccc3c(c2)OCCO3)cc1 | 35* | -12 | 14 | 18 | 0 | 0
CC(C)(O)C#Cc1ccc(CNC[C@H]2O[C@@H](n3cnc4c(N)ncnc43)[C@H](O)[C@@H]2O)s1 | -7 | . | 4 | 2 | . | .
CC(=O)c1sc2nc(C)c3c(c2c1N)CCCC3 | -18 | -2 | 50* | -32 | -1 | -3
CC(=O)c1nnn(-c2cccc([N+](=O)[O-])c2)c1C | -3 | 2 | 30 | -16 | 0 | 0
CCOc1cc(N2CCOCC2)c(OCC)cc1NC(=O)COc1ncnc2ccccc12 | -18 | 1 | 2 | -13 | 0 | 0
CCN(C(=O)COc1cc(=O)n(CC)c2ccccc12)c1cc(Cl)ccc1OC | -11 | -1 | 25 | -34 | 0 | -1
CCN1/C(=C/C=C/C=C/c2sc3ccccc3[n+]2CC)Sc2ccccc21 | 61* | -22 | 38 | 52* | 6 | 6
Cc1ccc(S(=O)(=O)NC(=O)c2ccccc2C)cc1 | 2 | -7 | 10 | -27 | 1 | 0
NC1=NC[C@H](Cc2ccccc2)N1CCCCC1CCCCC1 | 74* | -11 | -12 | 75* | 1 | 0
COc1ccc(NS(=O)(=O)c2cccc(C(=O)NCC(c3ccc(F)cc3)N3CCOCC3)c2)cc1 (centres undefined) | -18 | -7 | 55* | 0 | 6 | 4
SMILES | CHO parental Ca | OXTR potentiator | OX1R antag-1 | OX1R antag-2 | V1aR counter | OXTR ag
COc1ccc(CCC(=O)NCC(=O)OCc2ccccc2)cc1 | 4 | -9 | -3 | -4 | 0 | 0
COCCn1c(=NC(=O)CSCC(=O)N2CCOCC2)sc2ccccc21 | -3 | -8 | 3 | -20 | 0 | -1
N#CC1=C(N)N2C(=C(C#N)C13CCCCC3)SC1CCCCC12O (centres undefined) | 33* | -5 | 5 | 14 | 6 | 2
COc1ccc(-c2cc(N)n(S(=O)(=O)c3c(F)c(F)c(F)c(F)c3F)n2)cc1OC | 45* | 4 | 19 | 24 | 0 | -2
O=C(CSc1cn(CCNC(=O)c2cccs2)c2ccccc12)NCc1ccccc1 | -15 | -9 | 41* | -5 | 1 | -1
CCOC(=O)c1cnc(-n2nc(C)cc2C)nc1NC1CCCCC1 | 71* | -21 | 15 | 74* | 8 | 9
CSc1ccc(S(=O)(=O)NCC(=O)OCC(=O)N(C)CC(=O)Nc2ccccc2Cl)cc1[N+](=O)[O-] | -22 | -19 | 41 | -35 | -1 | -1
CN(C)c1cccc(C(=O)OCC(=O)NC(=O)NCc2ccccc2)c1 | -6 | 0 | -1 | -10 | 2 | 1
CC(=O)OCCNc1cc(SCc2ccco2)c2nonc2c1[N+](=O)[O-] | -1 | -10 | 46 | -6 | 0 | 4
CCN(CC)C(=O)c1ccc(S(=O)(=O)N2CCC(c3nc4ccccc4s3)CC2)cc1 | 14 | -12 | 37* | 35 | 10 | 14
Cc1cccc(CSC(Nc2ccc(F)cc2)=C(C#N)C#N)c1 | 25* | -7 | 29 | 5 | 10 | 18
Cc1ccc(NC(=O)c2cc(-c3cc(C)c(C)cc3O)n[nH]2)cc1C | -15 | -4 | 12 | -24 | 1 | 0
CCOc1cc(/C=C2/SC(=S)N(Cc3ccccc3)C2=O)ccc1O | 24 | -16 | 3 | 1 | 37* | 26*
COCCN1Cc2cccc(C(=O)NC(C)CCc3ccco3)c2C1=O (centres undefined) | -13 | 2 | 4 | -29 | 1 | -2
COc1ccc(C(C(=O)NC2CCCCC2)N(C(=O)c2ccco2)c2ccccc2OC)cc1 (centres undefined) | -24 | -9 | 14 | -22 | 2 | 4
c1ccc(Sc2ncccn2)nc1 | -7 | -7 | 8 | -19 | -1 | 0
Cc1ccc(S(=O)(=O)N2CCNC(=O)CC2)cc1 | -1 | 1 | 2 | 2 | 0 | 0
Cc1cc(-c2cccc([N+](=O)[O-])c2)nc2ccccc12 | -6 | -1 | 69* | -8 | -1 | -2
NC(=O)CC1NC(=O)c2cc([N+](=O)[O-])cc(I)c2OCCC(C(N)=O)NC(=O)[C@@H]2CCCN2C1=O (some centres undefined) | -11 | -11 | 61* | -15 | 0 | -1

Assay outcomes as filed in PubChem BioAssay.
